Results: the RNAGym collection of RNA variant scans (doi:10.1126/science.aae0568)
This sample holds only a part of the variants without activity.

B1: tRNA (parent)
chain: GUUCCGUUGGCGUAAUGGUAACGCGUCUCCCUCCUAAGGAGAAGACUGCGGGUUCGAGUCCCGUACGGAACG

Variants of: B1
Assay: yeast fitness relative to wild type (ratio to wild type); higher = fitter; tRNA-Arg(CCU), competitive growth, 37 C, YPD
Outline: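 Start and end populations of a pooled competition were compared by 100-nucleotide paired-end sequencing of gene amplicons. The Saccharomyces cerevisiae strains carried tRNA-Arg(CCU) gene variants at the native genomic locus, synthesised with a 3% per-site mutation rate at 69 sites, and competed in YPD at 37°C for 24 hours in six parallel replicates. Darwinian fitness relative to wild type was based on the change in genotype frequencies. Genotypes required ≥ 100 starting reads, and estimates < 0.5 were set to 0.5.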

| Variant | yeast fitness |
| --- | --- |
| GUUCCGUUGGCGUUAUGGUAACGCGUCUCGCUCCUAAGGAGAAGACUGCGGGUUCGAGUCCGGUACGGAACG | 0.573 |
| GUUCCGUUGGCGUUAUGGUAACGCGUCUGCCUCCUAAGGAGAAGACUGCGGGUUCGAGUCCUGUACGGAACG | ≤ 0.5 |
| GUUCCGUUGGCGUUAUGGUAACGCGUUUGCUUCCUAAGGAGAAGACUGCGGGUUCGAGUCCCGUACGGAACG | ≤ 0.5 |
| GUUCCGUUGGCGUUAUGGUAACGAGUCUCCCUCCUAAGGAGAAGACUGCGGGUUGGAGUCCCGUACGGAACG | ≤ 0.5 |
| GUUCCGUUGGCGUUAUGGUAACGUGUCUCCCUCUUAAGGAGAAGACUGGGGGUUCGAGUCCCGUACGGAACG | ≤ 0.5 |
| GUUCCGUUGGCGUUAUGGUAAGGCGUCUCCCUCCUAAGGAGAAGACUGCGGGUUCGAGUGCCGUACGGAACG | ≤ 0.5 |
| GUUCCGUUGGCGUUAUGGUAAUGCGUCUCCCUCCUAAGGUGAACACUGCGGGUUCGCGUCCCGUACGGAACG | 0.635 |
| GUUCCGUUGGCGUUAUGGUAACGGGUCUCCAUCCUAAGGGGAACACUGCGGGUUUGAGUCCCGUACGGAACG | ≤ 0.5 |
| GUUCCGUUGGCGUUAUGGUAACGCGUCUCUCUCCUAAGGAGGAGACUGCGGGUUCGAGUCCCGUACGGAACG | ≤ 0.5 |
| GUUCCGUUGGCGUUAUGGUAACGCGUCUCUCUCCUAAGGAGCAGACUGCGGGUUCGAGUCCCGUACGGAACG | ≤ 0.5 |
| GUUCCGUUGGCGUUAUGGUAACGAGUCUCUCUCCUAGGGAGAAGACUGCGGGUUCGAGUCCCGUACGGAACG | ≤ 0.5 |
| GUUCCGUUGGCGUUAUGGUAACGUGUCUCCCUGCUAAGGAGAAGACUGCGGGUUCGAGUCCCGUUUGGCACG | ≤ 0.5 |
| GUUCCGUUGGCGUUAUGGUAACGCGUCUUCCUCCUAUGGAAAAGACUGCGGGUUCGAGUCCCGUACGGAACG | ≤ 0.5 |
| GUUCCGUUGGCGUUAUGGUAACGCGUCUCACUCCUAAGGAGACGACUGCGGGUUCGAGUCCCAUACGGAACG | ≤ 0.5 |
| GUUCCGUUGGCGUUAUGGUAACGCGUCUCGCUCCUAAGGAGAAGACUGCGGGUUUGAGUCCCGUACGGAACG | ≤ 0.5 |
| GUUCCGUUGGCGUUAUGGUAACGGGCCCCCCUCCUAAGGAGAAGUCUGAGGGUUCGAGUCCCGUACGGAACG | ≤ 0.5 |
| GUUCCGUUGGCGUUAUGGUAAUGCGUCUCCCUCCUAAGGAGAAGACUGCGGGUUCGAGUCCCGUACGGAACG | 0.54 |
| GUUCCGUUGGCGUUAUGGUAACGCGUAUCCCUCCUAAGGAGAAGACUGCGGGUUCGAGUCCGGUACGGAACG | 0.667 |
| GUUCCGUUGGCGUUAUGGUAACGCGUCUGCCUCCUAAGGAGAAGACUGCGGGUUCGAGUCCCGUACAGAACG | 0.542 |

| Variant | yeast fitness |
| --- | --- |
| GUUCCGUUGGCGUUAUGGUAACGCGUGUCCCUCAUAAGGAGAAGACUGCGGGUUCGAGUCUCGUAGGGUACG | ≤ 0.5 |
| GUUCCGUUGGCGUUAUGGUAACGCGUCUGCCUCCUAAGGAGAAGACUGCGGGUUGGAGUCCCGUACGGGGCG | ≤ 0.5 |
| GUUCCGUUGGCGUUAUGGUAACGCGUUUGCUUCCUAAGGAGAAGACUGCGGGUUCGAGUCGCGUACGGAACG | ≤ 0.5 |
| GUUCCGUUGGCGUUAUGGUAACGCGUCUGCCUCGUAAGGAGAAGACUGCGGGUUCGAGUCCCGUACGGAACG | ≤ 0.5 |
| GUUCCGUUGGCGUUAUGGUAACGGGUCUCCCUCCUAAGGAAAAAACUGCGGGUUCGAGUCUCGUACGGAACG | ≤ 0.5 |
| GUUCCGUUGGCGUUAUGGUAACGGGUCUCCCUCCUAAGGAGAAGACUGCGGGUUCGCGUCCCGUGCGGAACG | ≤ 0.5 |
| GUUCCGUUGGCGUUAUGGUAACGGGUCUCCAUCCUAAGGGGAACACUGCGGGUUUGAGUCCCGUACGGUACG | ≤ 0.5 |
| GUUCCGUUGGCGUUAUGGUAACGCGUCUACCUCCUAAGGAGAAGACUGCGGGUACGAGACCCGUACGGAACG | 0.574 |
| GUUCCGUUGGCGUUAUGGUAACGCGUCUCUCUCCUAGGGAGAAGACUGCGGGUUCGAGUCCCGUACGGAGCG | ≤ 0.5 |
| GUUCCGUUGGCGUUAUGGUAAUGCAUCUCCCUCCUAAGGAGAAGACUGCGGGUUGGAGUUCCGUACGCAACG | ≤ 0.5 |
| GUUCCGUUGGCGUUAUGGUAACGCGUCUCUCUCCUAAGGAGAAGAUUGCGGCUUCGAGUCCCGUACGGAACG | ≤ 0.5 |
| GUUCCGUUGGCGUUAUGGUAACGUGUCUCCCUCCUAAGGAGAAGACUCCGGGUUCGAGUCCUGUACGGACCG | ≤ 0.5 |
| GUUCCGUUGGCGUUAUGGUAACGCGUGUCCCUCCUAAGGAGAAGACUGCGGAUUCGAGUCCCCUACGGAACG | ≤ 0.5 |
| GUUCCGUUGGCGUUAUGGUAAUGCGUCUCCCUCCUUAGGAGAAGACUGCGGGUUCGAGUCCCGUACGGAACG | 0.571 |
| GUUCCGUUGGCGUUAUGGUAACGGGUCUCCCUCCUAAGGAAAAAACUGCGGGUUCGAGUCCCGUACGGAACG | ≤ 0.5 |
| GUUCCGUUGGCGUUAUGGUAACGGGUCUCCCUCCUAAGGAGCAGACUGCGGGUUCGAGUCCCGUACGGAACG | 0.531 |
| GUUCCGUUGGCGUUAUGGUAACGCGUCUCUAUCCUAAGGAGAAGACUGCGGGUUCGAGUCCCCUACGGAACG | ≤ 0.5 |
| GUUCCGUUGGCGUUAUGGUAACGCGUCUGCCUCCUAAGGAGAAGACUGCGAGUUCGAGUCCCGUAGGGAACG | ≤ 0.5 |
| GUUCCGUUGGCGUUAUGGUAAAGCGUCUCCCUCCUAAGGAGAAGACUGCGGGUUCGCGUCCCGUACGGAACG | ≤ 0.5 |
